# Assay results taken from ChEMBL document CHEMBL1154848, “Cytotoxic 3,4-seco-cycloartane triterpenes from the exudate of Gardenia tubifera” (J Nat Prod, 2010).
# Experiments:
# [1] = test system: HepG2; test: Cytotoxicity against human HepG2 cells after 3 days by MTT assay; assay type: functional, cell-based; conditions: HepG2, 72 h
# Procedure, shortened: (§1)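 Cells grown in RPMI-1640 with 25 mM HEPES, 0.25% (w/v) sodium bicarbonate, 5% (v/v) FBS and 100 µg/mL kanamycin. Freshly trypsinized cells were seeded at 5000 per well and given compound from DMSO-diluted stock. After three days, attached cells were MTT-stained, bound dye was solubilized and absorbance read at 540 nm. IC50 = 50% growth inhibition, averaged over at least six independent determinations.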
# [2] = Cytotoxicity against human KATO III cells after 3 days by MTT assay; assay type: functional, cell-based, KATO III cell; conditions: 72 h; procedure, shortened: as §1
# [3] = Cytotoxicity against human ChaGo cells after 3 days by MTT assay; assay type: functional, cell-based; conditions: 72 h; procedure, shortened: as §1
# [4] = test system: SW-620; test: Cytotoxicity against human SW620 cells after 3 days by MTT assay; assay type: functional, cell-based; conditions: SW-620, 72 h; procedure, shortened: as §1
# [5] = test system: BT-474; test: Cytotoxicity against human BT474 cells after 3 days by MTT assay; assay type: functional, cell-based; conditions: BT-474, 72 h; procedure, shortened: as §1
SMILES,IC50 [1],IC50 [2],IC50 [3],IC50 [4],IC50 [5]
C=C(CO)[C@@H]1CC[C@@H]2[C@]3(CC[C@]4(C)[C@@H]([C@H](C)CC=CC(C)(C)O)CC[C@@]24C)C[C@]13CCC(=O)O,> 5 µg/mL,> 5 µg/mL,> 5 µg/mL,> 5 µg/mL,> 5 µg/mL
C=C1C(=O)O[C@@H]2C[C@@H]3[C@]4(CC[C@]5(C)[C@@H]([C@H](C)Cc6cc(C)co6)CC[C@@]35C)C[C@]4(CCC(=O)O)[C@H]12 [GARDENOIN A],4.5 µg/mL,> 5 µg/mL,1.6 µg/mL,> 5 µg/mL,> 5 µg/mL
C=C1C(=O)O[C@@H]2C[C@@H]3[C@]4(CC[C@]5(C)[C@@H]([C@H](C)Cc6cc(C)co6)CC[C@@]35C)C[C@]4(CCC(=O)OC)[C@H]12 [GARDENOIN B],> 5 µg/mL,> 5 µg/mL,> 5 µg/mL,> 5 µg/mL,> 5 µg/mL
C=C1C(=O)O[C@@H]2[C@H](O)[C@@H]3[C@]4(CC[C@]5(C)[C@@H]([C@H](C)Cc6cc(C)co6)CC[C@@]35C)C[C@]4(CCC(=O)OC)[C@H]12 [GARDENOIN C],2.8 µg/mL,> 5 µg/mL,4.4 µg/mL,2.5 µg/mL,> 5 µg/mL
